Source: ChEMBL document CHEMBL1157224, “2-substituted furans from the roots of Polyalthia evecta” (J Nat Prod, 2006)
Converted amounts (≈) assume the structure as drawn.

How the values were obtained:
[1] = test system: Mycobacterium tuberculosis; test: Antimicrobial activity against Mycobacterium tuberculosis H37Ra by microplate alamar blue assay; type: functional
Summary of the method: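 M. tuberculosis H37Ra in microplate Alamar Blue assay; MIC read-out; isoniazid and kanamycin sulfate as reference drugs.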

[2] = test system: NCI-H187; test: Cytotoxicity against human NCI-H187 cells; type: functional, cell-based
Summary of the method: (§1)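 Human breast cancer (BC) and small cell lung cancer (NCI-H187) lines; colorimetric assay per Skehan; IC50 read-out; ellipticine as reference.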

[3] = test system: Plasmodium falciparum; test: Antimalarial activity against Plasmodium falciparum K1 by [3H]hypoxanthine uptake; type: functional, organism-based
Summary of the method: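 Multidrug-resistant K1 parasites cultured per Trager–Jensen. In vitro microculture radioisotope test, with parasite growth read as [3H]-hypoxanthine uptake. IC50 is the concentration giving 50% reduction in parasite growth. Artemisinin run as standard.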

[4] = test system: Human alphaherpesvirus 1; test: Antiviral activity against HSV1; type: functional, organism-based
Summary of the method: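 Herpes simplex type 1 antiviral test by colorimetric method per Skehan; IC50 read-out; acyclovir as reference.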

[5] = test system: Plasmodium falciparum; test: Antimicrobial activity against Plasmodium falciparum; type: functional, organism-based
Summary of the method: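 P. falciparum K1 (multidrug-resistant) kept in culture per Trager–Jensen; microculture radioisotope test; growth read as [3H]-hypoxanthine uptake; IC50 = concentration giving 50% fewer parasites; artemisinin as reference standard.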

[6] = Cytotoxicity against human BC clls; type: functional, cell-based; summary of the method: as §1

Compound | MIC [1] [µg/mL] | IC50 [4] [µg/mL] | other results
NC[C@H]1O[C@H](O[C@H]2[C@H](O)[C@@H](O[C@H]3O[C@H](CO)[C@@H](O)[C@H](N)[C@H]3O)[C@H](N)C[C@@H]2N)[C@H](O)[C@@H](O)[C@@H]1O.O=S(=O)(O)O [KANAMYCIN SULFATE] | 2 | – | –
OCCCCCCCCCCCCCC#CC#CCCCCc1ccco1 | 6.25 (≈ 16.9 µM) | – | IC50 [2]: 12.4 µg/mL (≈ 33.5 µM)
COC(=O)CCCC#CCCCCCCCCCCCCCc1ccco1 | 3.1 (≈ 8.28 µM) | – | –
C[C@@H]1CC[C@H]2[C@@H](C)C(=O)O[C@@H]3O[C@@]4(C)CC[C@@H]1[C@]32OO4 [ARTEMISININ] | – | – | IC50 [3]: 0.001 µg/mL (≈ 0.00354 µM)
Nc1nc2c(ncn2COCCO)c(=O)[nH]1 [ACYCLOVIR] | – | 1.1 (≈ 4.88 µM) | –
COC(=O)CCCC#CC#CCCCCCCCCCCCc1ccco1 | – | – | IC50 [5]: 3.7 µg/mL (≈ 9.99 µM)
O=C(O)CCCC#CCCCCCCCCCCCCCc1ccco1 | – | 19.4 (≈ 53.8 µM) | –
NNC(=O)c1ccncc1 [ISONIAZID] | 0.04 (≈ 0.292 µM) | – | –
Cc1c2ccncc2c(C)c2c1[nH]c1ccccc12 [ELLIPTECINE] | – | – | IC50 [6]: 0.32 µg/mL (≈ 1.3 µM)
O=C(O)CCCC#CC#CCCCCCCCCCCCc1ccco1 | – | 47 (≈ 132 µM) | IC50 [5]: 50 µg/mL (≈ 140 µM)
